The structures appear in SMILES notation.

As usually defined, the IC50 is the concentration that inhibits the measured activity by half. A high value points to a need for much substance. As a reminder, the logD is the decadic logarithm of the distribution of all forms, ionised or not, between an organic phase and buffer at a given pH. Read a high logD as higher lipophilicity.

Data set [1] relates to DU-145. The data set is described as follows: Selectivity index, ratio of IC50 for human DU145 cells under normoxic condition to IC50 for human DU145 cells under hypoxic condition. In kind it is functional. The procedure, abridged:
(§1)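 Hypoxia cytotoxicity ratio = IC50(air)/IC50(N2), from IC50 values after 2 h exposure of DU145 or PC-3 cells. Based on two or more independent experiments in quintuplicate.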

For data set [2], the system named is DU-145. Description: Cytotoxicity against human DU145 cells incubated for 2 hrs under hypoxic condition measured after 72 hrs by Alamar blue assay. In kind it is functional, cell-based. The procedure, abridged:
(§2)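 DU145 and PC-3 cells exposed 2 h under hypoxia (N2) or normoxia (air). IC50 determined. Mean ± SEM of two or more independent experiments, each in quintuplicate.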

In data set [3] the test system is PC-3. The data set is described as follows: Selectivity index, ratio of IC50 for human PC3 cells under normoxic condition to IC50 for human PC3 cells under hypoxic condition. The format is functional. The procedure, abridged: as §1
Data set [4] relates to DU-145. Description: Cytotoxicity against human DU145 cells incubated for 2 hrs under normoxic condition measured after 72 hrs by Alamar blue assay. The format is functional, cell-based. The procedure, abridged: as §2
For data set [5], the system named is PC-3. The data set is described as follows: Cytotoxicity against human PC3 cells incubated for 2 hrs under hypoxic condition measured after 72 hrs by Alamar blue assay. In kind it is functional, cell-based. Put shortly:
as §2
Background: Resazurin is reduced to fluorescent resorufin, in cell work by metabolically active cells.

For data set [6], the system named is PC-3. The data set is described as follows: Cytotoxicity against human PC3 cells incubated for 2 hrs under normoxic condition measured after 72 hrs by Alamar blue assay. The format is functional, cell-based. The procedure, abridged:
as §2

A short description of data set [7]: Drug uptake in human PC3 cells at 100000 cpm preincubated for 2 hrs measured up to 8 hrs under hypoxic condition by gamma counting analysis. In kind it is ADME, cell-based. To be noted: pc-3, 8 h.
The nature of data set [8]: 1-octanol/phosphate buffered saline distribution coefficient, log D of the compound at 400000 cpm at pH 7.4 by gamma counting method. In kind it is physicochemical.
Data set [9] can be described thus: Drug uptake in human PC3 cells at 100000 cpm preincubated for 2 hrs measured up to 8 hrs under normoxic condition by gamma counting analysis. In kind it is ADME, cell-based. The conditions noted are these: pc-3, 8 h.
A short description of data set [10]: Drug uptake in human DU145 cells at 100000 cpm preincubated for 2 hrs measured up to 8 hrs under hypoxic condition by gamma counting analysis. The format is ADME, cell-based. The conditions noted are these: du-145, 8 h.
The nature of data set [11]: Drug uptake in human DU145 cells at 100000 cpm preincubated for 2 hrs measured up to 8 hrs under normoxic condition by gamma counting analysis. The format is ADME, cell-based. The conditions noted are these: du-145, 8 h.

For `Cn1c(COP(=O)(NCCBr)NCCBr)cnc1[N+](=O)[O-]` [EVOFOSFAMIDE], the “Ratio IC50” value in the data set with DU-145 [1] is reported as 203; with PC-3 [3] it was 106. The concentration for half-maximal inhibition (IC50) with DU-145 [2] worked out at 4.14 µM; with DU-145 [4], 842 µM; in the data set with PC-3 [5], 6.49 µM; with PC-3 [6] it was 687 µM.
As to `Cn1c(COP(=O)(N(CCBr)Cc2cn(Cc3ccccc3)nn2)N(CCBr)Cc2nnn(Cc3ccccc3)c2[125I])cnc1[N+](=O)[O-]` (stereo unspecified), the Drug uptake in data set [7] is recorded as 4%; in data set [9] it was 2%; in [10], 4%; in data set [11] it was 2%. The logD in [8] came out at 0.55.

Source of the values: ChEMBL document CHEMBL4130594 (ACS Med Chem Lett, 2017).
